Source: ChEMBL document CHEMBL4706553, “Discovery of potent small molecule PROTACs targeting mutant EGFR” (Eur J Med Chem, 2020)
Calls of active or inactive are those of the source. The rule behind the calls is not given here.

Legend:
[1] = tested on: von Hippel-Lindau disease tumor suppressor/Epidermal growth factor receptor (Homo sapiens), P00533+P40337 [UNDEFINED MUTATION]; assay: Protac activity at VHL/EGFR del19 mutant in human HCC827 cells assessed as induction of EGFR degradation at 0.033 uM pretreated with proteasome inhibitor, MG132 for 2 hrs followed by incubation with compound for 24 hrs by Western blot analysis; type: cell-based
NCI-H1975 [2] = assay: Induction of cell cycle arrest in human NCI-H1975 cells assessed as accumulation at G1 phase measured at 333 to 1000 nM measured after 48 hrs by propidium iodide staining based flow cytometry analysis; type: functional; conditions: dose 333-1000 nM
In short: (§1)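 Cell cycle: cells were seeded at 0.5–1 × 10⁶ per well for 24 h, then treated 48 h. They were collected and washed twice in PBS, stained with PI/RNase at 37 °C for 15 min, and analysed by flow cytometry. n = 2.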

[3] = tested on: von Hippel-Lindau disease tumor suppressor/Epidermal growth factor receptor (Homo sapiens), P00533+P40337 [L858R,T790M]; assay: Protac activity at VHL/EGFR L858R/T790M mutant in human H1975 cells assessed as induction of degradation of EGFR at 1 uM pretreated with autophagy inhibitor, chloroquine for 2 hrs followed by incubation with compound for 24 hrs by Western blot analysis; type: cell-based; conditions: NCI-H1975
In short: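 H1975 cells pretreated with chloroquine for 2 h, then exposed to compound for 24 h. EGFR level by Western blot; n = 3.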

[4] = tested on: von Hippel-Lindau disease tumor suppressor/Epidermal growth factor receptor (Homo sapiens), P00533+P40337 [L858R,T790M]; assay: Protac activity at VHL/EGFR L858R/T790M mutant in human H1975 cells assessed as induction of degradation of EGFR at 333 nM incubated for 48 hrs measured after compound wash-out for 48 hrs by Western blot analysis; type: cell-based; conditions: NCI-H1975
In short: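 H1975 cells (RPMI-1640, 10% heat-inactivated FBS) exposed to 333 nM for 48 h. Medium then replaced with compound-free medium, and lysates collected at the stated times. EGFR read by Western blot; n = 2.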

NCI-H1975 [5] = assay: Antiproliferative activity against human H1975 cells expressing EGFR L858R/T790M mutant assessed as cell growth inhibition measured after 72 hrs by MTT assay; type: functional, cell-based; conditions: NCI-H1975, 72 h
In short: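 MTT assay on H1975 cells grown in RPMI-1640 with 10% heat-inactivated FBS and 1% penicillin-streptomycin at 37 °C and 5% CO₂. Cells were seeded at 3000–8000 per well and left 24 h, then exposed to a concentration series for 72 h. MTT (5 mg/mL stock in PBS) was added for 4 h, supernatant removed and formazan dissolved in DMSO. IC50 was fitted by nonlinear regression (log inhibitor vs response).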

[6] = tested on: von Hippel-Lindau disease tumor suppressor/Epidermal growth factor receptor (Homo sapiens), P00533+P40337 [UNDEFINED MUTATION]; assay: Protac activity at VHL/EGFR del19 mutant in human HCC827 cells assessed as induction of EGFR degradation at 0.1 to 0.3 nM precultured in medium without FBS followed by incubation with compound for 16 hrs by Western blot analysis; type: cell-based; conditions: dose 0.1-0.3 nM
In short: (§2)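 HCC827 or H1975 cells precultured 8 h in medium with or without FBS, then treated at the stated concentrations for 16 h. EGFR protein by Western blot; n = 3.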

[7] = tested on: von Hippel-Lindau disease tumor suppressor/Epidermal growth factor receptor (Homo sapiens), P00533+P40337 [UNDEFINED MUTATION]; assay: Protac activity at VHL/EGFR del19 mutant in human HCC827 cells assessed as maximal induction of EGFR degradation at 33 nM measured after 48 hrs by Western blot analysis; type: cell-based
In short: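 HCC827 cells seeded at 0.5–1 × 10⁶ per well, then treated at the stated concentrations for 48 h. EGFR by Western blot; n = 3. DC₅₀ (concentration giving 50% EGFR loss) by nonlinear regression, log(inhibitor) vs response.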

[8] = target: von Hippel-Lindau disease tumor suppressor/Epidermal growth factor receptor (Homo sapiens, UniProt P00533+P40337); assay: Protac activity at VHL/EGFR in human A431 cells assessed as induction of degradation of EGFR at 0.1 to 3.3 uM incubated for 48 hrs by Western blot analysis; type: cell-based; conditions: A-431, dose 0.1-3.3 µM
HCC827 [9] = assay: Inhibition of colony formation in human HCC827 cells at 1 nM incubated for 15 days by crystal violet staining based analysis; type: functional, cell-based; conditions: time 15.0 day
In short: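 Colony formation: 200 cells per well were seeded and incubated 24 h, then kept with compound for 15 days. After three PBS washes, cells were fixed in cold 75% ethanol and stained with 0.1% crystal violet in water for 1 h. Colonies were counted.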

[10] = tested on: von Hippel-Lindau disease tumor suppressor/Epidermal growth factor receptor (Homo sapiens), P00533+P40337 [UNDEFINED MUTATION]; assay: Protac activity at VHL/EGFR del19 mutant in human HCC827 cells assessed as induction of EGFR degradation at 33 nM incubated for 24 hrs measured following drug wash-out for 48 hrs by Western blot analysis; type: cell-based
In short: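 HCC827 cells (RPMI-1640, 10% heat-inactivated FBS, 1% sodium pyruvate, 1% glutamine, 37 °C, 5% CO₂) treated at 33 nM for 24 h. Medium then replaced with compound-free medium, and protein harvested at the stated times. EGFR read by Western blot; n = 2.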

[11] = tested on: von Hippel-Lindau disease tumor suppressor/Epidermal growth factor receptor (Homo sapiens), P00533+P40337 [L858R,T790M]; assay: Protac activity at VHL/EGFR L858R/T790M mutant in human H1975 cells assessed as induction of degradation of EGFR by measuring reduction in Akt phosphorylation at 100 nM incubated for 48 hrs by Western blot analysis; type: cell-based; conditions: NCI-H1975
In short: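 HCC827 or H1975 cells treated at the stated concentrations for 48 h. Lysates probed by Western blot for EGFR, P-EGFR, Akt and P-Akt (each 1:1000); n = 2.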

[12] = tested on: von Hippel-Lindau disease tumor suppressor/Epidermal growth factor receptor (Homo sapiens), P00533+P40337 [UNDEFINED MUTATION]; assay: Protac activity at VHL/EGFR del19 mutant in human HCC827 cells assessed as induction of EGFR degradation at 333 nM measured after 24 hrs by Western blot analysis; type: cell-based
In short: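 HCC827 cells seeded at 0.5–1 × 10⁶ per well, grown 24 h, then treated at the stated concentrations for 24 h. EGFR^del19 level by Western blot with anti-EGFR antibody and β-actin loading control.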

HCC827 [13] = assay: Antiproliferative activity against human HCC827 cells expressing EGFR del19 mutant assessed as cell growth inhibition measured after 72 hrs by MTT assay; type: functional, cell-based; conditions: HCC827, 72 h
In short: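 HCC827 cells were kept in RPMI-1640 with 10% heat-inactivated FBS, 1% sodium pyruvate, 1% glutamine and 1% penicillin-streptomycin at 37 °C and 5% CO₂, seeded at 3000–8000/well and rested 24 h. Compounds were applied as a concentration series for 72 h. MTT (5 mg/mL stock in PBS) was given for 4 h, then medium was removed and DMSO added. IC50 came from nonlinear regression (log inhibitor vs response).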

[14] = tested on: von Hippel-Lindau disease tumor suppressor/Epidermal growth factor receptor (Homo sapiens), P00533+P40337 [L858R,T790M]; assay: Protac activity at VHL/EGFR L858R/T790M mutant in human H1975 cells assessed as maximal induction of degradation of EGFR incubated for 48 hrs by Western blot analysis relative to control; type: cell-based; conditions: NCI-H1975
In short: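 H1975 cells exposed to the stated concentrations for 48 h. EGFR by Western blot; n = 3. DC₅₀ by nonlinear regression, log(inhibitor) vs response.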

[15] = tested on: von Hippel-Lindau disease tumor suppressor/Epidermal growth factor receptor (Homo sapiens), P00533+P40337 [L858R,T790M]; assay: Protac activity at VHL/EGFR L858R/T790M mutant in human H1975 cells assessed as induction of degradation of EGFR at 100 to 333 nM precultured in medium without FBS followed by incubation with compound for 16 hrs by Western blot analysis; type: cell-based; conditions: NCI-H1975, dose 100-333 nM; in short: as §2
HCC827 [16] = assay: Induction of cell cycle arrest in human HCC827 cells assessed as accumulation at G1 phase at 10 to 100 nM measured after 48 hrs by propidium iodide staining based flow cytometry analysis; type: functional; conditions: dose 10-100 nM; in short: as §1

In the case of `Cc1ncsc1-c1ccc(CNC(=O)[C@@H]2C[C@@H](O)CN2C(=O)[C@@H](NC(=O)CCCCCCN2CCN(c3ccc(Nc4ncc5nc(Nc6ccccc6)n(C6CCCC6)c5n4)cc3)CC2)C(C)(C)C)cc1`, the Activity [1] is reported as “Active”, the Activity (NCI-H1975 [2]) is reported as “Active” and the Activity [3] is reported as “inactive”. For the same molecule, the Activity [4] was “Active”, the IC50 (NCI-H1975 [5]) was 203 nM and the Activity [6] was “Active”. The Emax [7] was 80.4%, the Activity [8] was “inactive” and the inhibition (HCC827 [9]) was “Active”. For the same molecule, the Activity [10] was “inactive”, the Activity [11] was “Active” and the Activity [12] was “inactive”. The IC50 (HCC827 [13]) was 0.83 nM, the Emax [14] was 90.3% and the Activity [15] was “Active”. For the same molecule, the Activity (HCC827 [16]) was “Active”.
